Most compounds without a hit are left out; they make up all but 1.9% or so of the library.
CSN inh: inhibitors of human CSN-mediated cullin deneddylation; Purified CSN, SCF-Nedd8-OG deneddylation, fluorescence polarization; Q92905; 360,000 tested, 0.38% active; AID 651999; inhibition, % at 12.5 µM;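 active = pattern-corrected inhibition above about 35%, with an unprinted fluorescence ratio check between 0.5 and 1.5, limit read from the data, passing the limit was not always enough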;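 also: 0% = enzyme with substrate and 100% = substrate without enzyme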
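Assay system: HEK293T-derived human Csn5 enzyme; quantity: 0.24 nM enzyme; medium: Tris/NaCl/DTT buffer, pH 7.5; also added: substrate SCFSkp2-Nedd8OG, 10 nM; doses: 12.5 µM compound; schedule: 90 min reaction at room temperature; signal: FP; read-out: % inhibition of substrate cleavage by Csn5; benchmarks: substrate-only high control, full reaction low control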
STEP inh: STEP (human) phosphatase inhibition; recombinant STEP, OMFP fluorogenic substrate, fluorescence; inhibition, % at 20 µM; P54829; AID 588621; 360,000 tested, 0.25% active;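 active = inhibition at 20 µM, scaled per plate between control wells, above about 37%, limit read from the data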;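 also: 0% = DMSO with enzyme and substrate and 100% = substrate only without enzyme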
Target sequence (P54829 whole entry, looked up): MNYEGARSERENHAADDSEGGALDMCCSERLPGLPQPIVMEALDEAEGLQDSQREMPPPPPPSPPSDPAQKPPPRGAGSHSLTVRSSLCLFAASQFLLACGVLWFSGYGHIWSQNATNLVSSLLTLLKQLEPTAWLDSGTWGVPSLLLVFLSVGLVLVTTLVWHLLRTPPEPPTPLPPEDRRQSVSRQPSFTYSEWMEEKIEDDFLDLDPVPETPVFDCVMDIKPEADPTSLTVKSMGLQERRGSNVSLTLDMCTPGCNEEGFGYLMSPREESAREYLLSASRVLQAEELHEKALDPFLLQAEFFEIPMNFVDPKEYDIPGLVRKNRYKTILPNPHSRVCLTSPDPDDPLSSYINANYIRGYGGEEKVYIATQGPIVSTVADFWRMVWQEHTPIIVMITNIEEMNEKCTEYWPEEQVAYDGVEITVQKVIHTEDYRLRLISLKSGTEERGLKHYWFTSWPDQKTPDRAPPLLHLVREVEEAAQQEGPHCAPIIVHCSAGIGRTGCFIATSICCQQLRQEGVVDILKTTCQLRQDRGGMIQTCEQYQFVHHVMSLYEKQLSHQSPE
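Assay system: isolated STEP enzyme / Timing: 20 min at room temperature, dark / Doses: 20 µM, 1% DMSO / Technique: fluorescence intensity, excitation 480 nm, emission 540 nm / Reagent: fluorogenic phosphatase substrate OMFP at 25 µM final / Measure: percent inhibition scaled to no-enzyme and uninhibited-enzyme controls, plate-pattern corrected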
DNMT1 inh: blocks human DNA methyltransferase DNMT1; P26358; DNMT1 molecular beacon, Hinp1I cleavage, fluorescence; inhibition (reported as % activation of signal), % at 10 µM; 360,000 tested, 0.83% active; AID 588458; in the data active = inhibition above about 50%
SUMO1 PPI mod: SUMO1-SIM interaction modulation. AID 602429. 360,000 tested, 0.33% active. inhibition, % at 20 µM. SUMO1 binding to a labelled peptide, TR-FRET, 1 h. P63165; in the data active = inhibition above about 37%
Target sequence (P63165 whole entry, looked up): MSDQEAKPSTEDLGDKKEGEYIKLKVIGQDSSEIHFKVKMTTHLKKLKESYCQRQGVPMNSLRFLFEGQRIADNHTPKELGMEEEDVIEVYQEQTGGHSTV
LMPTP block: blocks human LMPTP phosphatase | inhibition, % at 20 µM | P24666 | 360,000 tested, 0.22% active | recombinant LMPTP-A, OMFP fluorogenic substrate, fluorescence intensity;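 active = compounds that cut the enzyme signal by at least half of the control window in the single-dose screen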;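 also: plate controls were DMSO wells with enzyme plus substrate for no effect and substrate without enzyme for full effect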
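test system = LMPTP-A | amount = 0.625 nM LMPTP-A final | reagent = fluorogenic phosphatase substrate OMFP at 400 µM final | incubation = 50 min at room temperature | benchmarks = no-enzyme low control, uninhibited high control | medium = Bis-Tris pH 6.0, DTT, detergent | signal = fluorescence intensity of OMFP turnover product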
Scp1 inh: inhibitors of human Scp-1 phosphatase | 340,000 tested, 0.88% active | Q9GZU7 | Recombinant Scp1, phosphopeptide, malachite green phosphate absorbance | inhibition, % at 20 µM;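 active = inhibition above about 50% at 20 µM, limit read from the data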;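 also: plate controls were DMSO wells with enzyme for no effect and wells lacking enzyme for full effect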
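Test system: SCP-1 phosphatase catalytic domain, residues 76-261 | Compound dosing: One concentration, 20 µM, with 1.0% DMSO | Schedule: 45 min room-temperature reaction, 5 min colour, 30 min stabiliser | Detection: Absorbance at 630 nm | Read-out basis: % inhibition of SCP-1 phosphate liberation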
* = called active by the depositor; / = not tested or not shown; + = active, no number; ! = a repeat was not active.

SMILES | CSN inh | STEP inh | DNMT1 inh | SUMO1 PPI mod | LMPTP block | Scp1 inh
C/C(=N\NC(=O)c1ccc(N/N=C(\C)c2ccc(O)cc2)cc1)c1ccc(O)cc1 | -2 | -1 | -18 | 12 | 1 | -16
C[C@H]1c2cccc(O)c2C(O)=C2C(=O)[C@]3(O)C(O)=C(C(N)=O)C(=O)[C@@H](N(C)C)[C@@H]3[C@@H](O)[C@@H]21 | -4 | 2 | 1 | 0 | 5 | -9
Cc1ccc(-c2nc(NCCN3CCOCC3)c3ccccc3n2)cc1 | -1 | -2 | 0 | 3 | 50* | -8
CCc1ccc(S(=O)(=O)/N=C2\C=C(Nc3ccc(O)cc3)C(=O)c3ccccc32)cc1 | 4 | 5 | 15 | 20 | 14 | -15
CC(=O)NCCNc1nc(NCc2ccccc2)nc2ccsc12 | -3 | -4 | 1 | 3 | 29 | /
NC(c1ccccc1)c1cccs1 (stereo not drawn) | 1 | 0 | -1 | 7 | 0 | /
Cc1cc2ccccc2n1CCNC(=O)c1ccc(Br)o1 | 3 | 2 | -6 | 3 | 4 | 2
CC(=O)Nc1ccc2nc3c(=O)n(C)c(=O)n(C)c3nc2c1 | -4 | 2 | -1 | 9 | 1 | 84*
Cc1ccc(NS(=O)(=O)c2ccc(NC(=O)N3CCCCC3)cc2)cc1 | 5 | 0 | -1 | 0 | 1 | -2
O=C(CSc1ccccc1F)NNC(=O)c1cncc(Br)c1 | -2 | -4 | 1 | 0 | 0 | -6
CCn1c(=O)[nH]c(=O)c2c(N)c(C(=O)c3cc(F)ccc3F)sc21 | -1 | -1 | 0 | -8 | -3 | -19
Cc1ccc(-n2c(SCC(=O)Nc3ccc(Cl)cc3)nc(O)cc2=O)cc1 | -4 | -1 | -1 | 0 | -1 | -5
COc1ccc(/C=N/NC(=O)CCCOc2ccc(Cl)cc2Cl)cc1[N+](=O)[O-] | -1 | 1 | -15 | -2 | 3 | -4
COCCCn1c(=O)/c(=C\c2ccccc2OC(C)C)s/c1=C(/C#N)C(=O)Nc1ccc(C(=O)O)cc1 | 44 | -6 | -5 | -14 | 3 | 21
NC(CSC(c1ccccc1)(c1ccccc1)c1cccc2ccccc12)C(=O)O (stereo not drawn) | 6 | 3 | 69* | 0 | 3 | 2
CC(C)OCP(=O)(c1ccccc1)c1ccccc1 | 5 | -1 | 4 | 51* | -1 | -4
COc1cc(N=c2ssnc2Cl)c(OC)cc1Cl | -5 | 4 | -4 | -7 | 48*! | 2
Cn1nc(C(F)(F)F)c(C(=O)Nc2ccc(Cl)cc2)c1Cl | -3 | -5 | 3 | 41* | -1 | 3
Cc1cccc(NC(=O)CNC(=O)CSc2ncccn2)c1C | -5 | -4 | 3 | 23 | 0 | -5
CNc1ccc(Br)cc(C(=O)/C=C/c2ccc(Cl)cc2Cl)c1=O | 30 | 5 | 67* | 19 | 33 | 0
CN(C)CCNc1ccc2nnn3c4ccc(O)cc4c(=O)c1c23 | 14 | -1 | 53* | -93 | -2 | -13
O=c1oc2cc(O)ccc2cc1-c1nc2c(s1)CCc1ccccc1-2 | -96 | -37 | + | -7 | 1 | -8
COC(=O)c1cccc(Nc2nc(-c3cccnc3)nc3ccccc23)c1 | 2 | 1 | -9 | 46* | -21 | 1
CC1CCN(C2=NN3C(=N)/C(=C\c4ccc(OC(=O)c5ccco5)cc4)C(=O)N=C3S2)CC1 | 6 | 2 | 16 | 13 | 0 | 35
COc1ccccc1Nc1nc(Cl)c(C=O)s1 | 38* | -3 | 0 | -16 | -1 | -11
SMILES | CSN inh | STEP inh | DNMT1 inh | SUMO1 PPI mod | LMPTP block | Scp1 inh
O=C(Nc1ccc(N2CCOCC2)cc1N1CCOCC1)c1ccc([N+](=O)[O-])cc1 | 74* | 2 | 1 | -24 | 1 | -2
Cn1c(N)c(C(=O)COC(=O)Cc2cccs2)c(=O)n(C)c1=O | 1 | -3 | 3 | 2 | -1 | 1
CC(C)C[C@@H]1Cc2[nH]c(=S)[nH]c(=O)c2[C@H](C)O1 | -1 | / | / | 0 | -3 | /
O=C(CSc1nnc2scc(-c3ccccc3)n12)Nc1nsc(-c2ccc(Cl)cc2)n1 | 47* | 14 | 48 | 7 | 38 | 20
CSc1ccc(/C=N/Nc2cccc(C(=O)O)c2)cc1 | 23 | 60* | 105* | 70* | 14 | 81*
COc1ccc(Cc2nc3ccccc3n2CC(=O)N/N=C/c2ccc(C)cc2O)cc1OC | 60* | 10 | -7 | 1 | 20 | -14
O=C(C1=C[C@@H]2[C@H]3C(=O)N(c4cccc(Cl)c4)C(=O)[C@H]3[C@@H](C(=O)c3ccc(Cl)cc3)N2C=C1)c1ccccc1 | 24 | 4 | 69* | -3 | 3 | -10
Cc1cc2c(cc1C)NC1(C(=O)Nc3ccccc31)C1=C(CC(C)(C)CC1=O)N2 (stereo not drawn) | 5 | -2 | -4 | 51* | 0 | -6
COc1ccc(NC(=O)C(Cc2cc(C)cc(C)c2)C(C)C(=O)O)cc1 (stereo not drawn) | 0 | -2 | -8 | -1 | -3 | 21
COc1ccccc1CNc1nc(NCc2ccc(NC(C)=O)cc2)c2sccc2n1 | -1 | 2 | -12 | 2 | 65* | /
CCOC(=O)C1=C(C)N=c2s/c(=C/c3ccc(OCC(=O)O)cc3)c(=O)n2C1c1cc(OC)c(OC)c(OC)c1 (stereo not drawn) | 4 | 1 | 12 | -5 | -2 | 4
CC(C)Cn1c(N)c(C(=O)CSc2n[nH]c(N)n2)c(=O)n(C)c1=O | 2 | -3 | 0 | 5 | -1 | -6
Cc1nn(-c2ccccc2)c(C)c1NC(=O)COC(=O)C1CC(=O)N(CCc2ccccc2)C1 (stereo not drawn) | -2 | -1 | 2 | 6 | 0 | -4
COc1cc2oc(=O)cc(CN3CCOCC3)c2cc1Cl | 118* | 0 | -6 | -7 | -1 | /
O=c1/c(=C/c2ccccn2)sc2nc3ccccc3n12 | -1 | -5 | 39 | -3 | 4 | 0
CCOC(=O)c1ccc(NC(=O)C2CC(O)CN2S(=O)(=O)c2ccc(C)cc2)cc1 (stereo not drawn) | 0 | -2 | 2 | 42* | -1 | -6
O=C(COC(=O)c1nc(Cl)ccc1Cl)Nc1ccc2[nH]c(=O)[nH]c2c1 | -2 | 2 | 8 | 63* | 0 | -1
